PMC3954597 (Biochemistry, 2014)
Positions count from the first letter of the chain named. Square brackets hold non-standard residues; d marks the D form. pY = N[C@@H](Cc1ccc(OP(=O)(O)O)cc1)C(=O)O

T1: PTP1B (Homo sapiens, UniProt P18031)
T1 sequence (P18031 1-321): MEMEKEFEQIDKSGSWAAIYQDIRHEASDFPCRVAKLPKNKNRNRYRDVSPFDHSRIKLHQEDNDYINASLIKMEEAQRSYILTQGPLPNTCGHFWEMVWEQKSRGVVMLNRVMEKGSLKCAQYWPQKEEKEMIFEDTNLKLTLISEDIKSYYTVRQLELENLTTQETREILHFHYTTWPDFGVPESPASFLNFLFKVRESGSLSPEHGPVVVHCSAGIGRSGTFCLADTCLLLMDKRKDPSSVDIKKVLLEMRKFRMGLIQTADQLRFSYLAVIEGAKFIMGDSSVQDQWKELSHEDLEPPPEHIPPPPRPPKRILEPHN

T2: R47E PTP1B (Homo sapiens, UniProt P18031, R47E)
T2 sequence (P18031 1-321 R47E): T1 sequence (P18031 1-321) with R47E

T3: R24M PTP1B (Homo sapiens, UniProt P18031, R24M)
T3 sequence (P18031 1-321 R24M): T1 sequence (P18031 1-321) with R24M

T4: PTP-PEST (Homo sapiens, UniProt Q05209)
T4 sequence (Q05209 5-300): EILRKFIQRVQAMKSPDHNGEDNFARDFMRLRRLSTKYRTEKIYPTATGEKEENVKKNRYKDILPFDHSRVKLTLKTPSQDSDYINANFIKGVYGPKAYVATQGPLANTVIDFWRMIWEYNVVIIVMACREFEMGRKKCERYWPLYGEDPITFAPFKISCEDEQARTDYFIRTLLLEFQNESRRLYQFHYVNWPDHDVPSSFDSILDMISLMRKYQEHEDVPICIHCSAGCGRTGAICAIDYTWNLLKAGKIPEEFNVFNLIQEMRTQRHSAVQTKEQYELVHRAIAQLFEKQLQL

T5: SHP-2 (Homo sapiens, UniProt Q06124)
T5 sequence (Q06124 199-593): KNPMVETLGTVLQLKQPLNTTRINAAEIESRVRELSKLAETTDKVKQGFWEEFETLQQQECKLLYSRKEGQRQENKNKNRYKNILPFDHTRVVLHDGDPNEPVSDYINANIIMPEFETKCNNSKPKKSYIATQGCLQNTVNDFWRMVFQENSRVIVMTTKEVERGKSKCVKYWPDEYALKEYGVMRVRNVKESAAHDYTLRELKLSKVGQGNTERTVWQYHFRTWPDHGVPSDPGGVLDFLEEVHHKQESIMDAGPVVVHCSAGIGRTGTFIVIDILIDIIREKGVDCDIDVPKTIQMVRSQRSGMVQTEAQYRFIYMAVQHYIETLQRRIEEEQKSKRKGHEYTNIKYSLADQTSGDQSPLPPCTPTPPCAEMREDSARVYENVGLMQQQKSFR

T6: R47E PTP1B catalytic domain (amino acids 1-321) (human) (UniProt P18031)
T6 sequence: T1 sequence (P18031 1-321) with R47E

T7: wild-type PTP1B catalytic domain (amino acids 1-321) (human) (UniProt P18031)
T7 sequence: T1 sequence (P18031 1-321)

T8: R24M PTP1B catalytic domain (amino acids 1-321) (human) (UniProt P18031)
T8 sequence: T1 sequence (P18031 1-321) with R24M

B1: Ac-ARKRIpYAA-NH2 (peptide)
peptide: Ac-ARKRI[pY]AA-NH2
SMILES: CC[C@H](C)[C@H](NC(=O)[C@H](CCCNC(=N)N)NC(=O)[C@H](CCCCN)NC(=O)[C@H](CCCNC(=N)N)NC(=O)[C@H](C)NC(C)=O)C(=O)N[C@@H](Cc1ccc(OP(=O)(O)O)cc1)C(=O)N[C@@H](C)C(=O)N[C@@H](C)C(N)=O
B2: Ac-AApYDDAAA-NH2 (peptide)
peptide: Ac-AA[pY]DDAAA-NH2
SMILES: CC(=O)N[C@@H](C)C(=O)N[C@@H](C)C(=O)N[C@@H](Cc1ccc(OP(=O)(O)O)cc1)C(=O)N[C@@H](CC(=O)O)C(=O)N[C@@H](CC(=O)O)C(=O)N[C@@H](C)C(=O)N[C@@H](C)C(=O)N[C@@H](C)C(N)=O
B3: Ac-AApYIRKRA-NH2 (peptide)
peptide: Ac-AA[pY]IRKRA-NH2
SMILES: CC[C@H](C)[C@H](NC(=O)[C@H](Cc1ccc(OP(=O)(O)O)cc1)NC(=O)[C@H](C)NC(=O)[C@H](C)NC(C)=O)C(=O)N[C@@H](CCCNC(=N)N)C(=O)N[C@@H](CCCCN)C(=O)N[C@@H](CCCNC(=N)N)C(=O)N[C@@H](C)C(N)=O

Assays:
PTP1B = molecular target: T1, PTP1B; test: PTP assay, wild-type PTP1B; type: biochemical; conditions: for kcat/KM x 10^7: WT PTP1B aa 1–321, pH 7.4; for kcat/KM x10^6: WT catalytic domain aa 1–321, 100 mM HEPES pH 7.4, monitored at 282 nm
Method in brief: (§1)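 E. coli-expressed catalytic domains were used: wild-type, R24M or R47E PTP1B (aa 1–321), and SHP-1 (aa 205–595). Reactions started with PTP (0.5–20000 nM final) and dephosphorylation was monitored continuously at 282 nm. kcat, KM and kcat/KM came from initial-rate fits (Michaelis–Menten, or V = kcat[E][S]/KM when KM >> [S]) or from fits of progress curves.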

R47E PTP1B = molecular target: T2, R47E PTP1B; test: PTP assay, R47E PTP1B; type: biochemical; conditions: for Km / kcat / kcat/KM x 10^7: R47E PTP1B aa 1–321, pH 7.4; for WT/R47E: ratio of kcat/KM, WT over R47E PTP1B (fold decrease by the mutation)
Method in brief: as §1

R24M PTP1B = molecular target: T3, R24M PTP1B; test: PTP assay, R24M PTP1B; type: biochemical; conditions: for Km / kcat / kcat/KM x 10^7: R24M PTP1B aa 1–321, pH 7.4; for WT/R24M: ratio of kcat/KM, WT over R24M PTP1B (fold reduction by the mutation)
Method in brief: as §1

PTP-PEST = molecular target: T4, PTP-PEST; test: PTP assay with pY peptide substrates, PTP-PEST; type: biochemical; conditions: catalytic domain; pH 7.4
SHP-1 = SHP-1 (Homo sapiens, UniProt P29350); conditions: catalytic domain; cited from earlier work
SHP-1, sequence (P29350 205-595): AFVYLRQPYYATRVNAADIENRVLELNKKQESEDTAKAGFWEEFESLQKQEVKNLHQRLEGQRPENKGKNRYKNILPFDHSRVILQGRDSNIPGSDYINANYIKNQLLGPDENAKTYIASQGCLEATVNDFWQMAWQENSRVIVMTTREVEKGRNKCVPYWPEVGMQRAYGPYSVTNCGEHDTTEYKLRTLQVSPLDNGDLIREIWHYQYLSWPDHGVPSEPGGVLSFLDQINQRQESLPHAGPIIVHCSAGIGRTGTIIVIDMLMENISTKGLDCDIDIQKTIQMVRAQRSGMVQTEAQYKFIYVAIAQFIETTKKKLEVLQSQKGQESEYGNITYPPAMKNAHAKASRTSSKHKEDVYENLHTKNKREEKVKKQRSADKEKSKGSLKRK

SHP-2 = molecular target: T5, SHP-2; conditions: catalytic domain; cited from earlier work
[1] = molecular target: T6, R47E PTP1B catalytic domain (amino acids 1-321) (human)
[2] = molecular target: T7, wild-type PTP1B catalytic domain (amino acids 1-321) (human)
[3] = molecular target: T8, R24M PTP1B catalytic domain (amino acids 1-321) (human)

Molecule	kcat/KM x 10^7 (PTP1B)	Km (R47E PTP1B)	kcat (R47E PTP1B)	kcat/KM x 10^7 (R47E PTP1B)	WT/R47E (R47E PTP1B)	Km (R24M PTP1B)	kcat (R24M PTP1B)	kcat/KM x 10^7 (R24M PTP1B)	WT/R24M (R24M PTP1B)	further results
AApYAAADD	0.97 x 10^7 M^−1 s^−1	10 ± 1 µM	35 ± 1 s⁻¹	0.35 x 10^7 M^−1 s^−1	2.8	8.7 ± 0.4 µM	37 ± 1 s⁻¹	0.43 x 10^7 M^−1 s^−1	2.3	–
AApYAADDA	1.1 x 10^7 M^−1 s^−1	11 ± 2 µM	36 ± 2 s⁻¹	0.32 x 10^7 M^−1 s^−1	3.4	6.9 ± 0.1 µM	38 ± 1 s⁻¹	0.55 x 10^7 M^−1 s^−1	2.0	–
AApYADDAA	1.4 x 10^7 M^−1 s^−1	12 ± 1 µM	34 ± 1 s⁻¹	0.29 x 10^7 M^−1 s^−1	4.8	6.4 ± 0.2 µM	38 ± 1 s⁻¹	0.59 x 10^7 M^−1 s^−1	2.4	–
AApYDDAAA	0.43 x 10^7 M^−1 s^−1	34 ± 2 µM	33 ± 2 s⁻¹	0.097 x 10^7 M^−1 s^−1	4.4	–	–	0.027 x 10^7 M^−1 s^−1	16	–
AApYDDIDE	1.1 x 10^7 M^−1 s^−1	56 ± 2 µM	43 ± 1 s⁻¹	0.076 x 10^7 M^−1 s^−1	14	37 ± 1 µM	42 ± 1 s⁻¹	0.11 x 10^7 M^−1 s^−1	10	kcat/KM x10^6 (PTP1B): 11 x10^6 M^−1 s^−1
AApYIRKRA	0.042 x 10^7 M^−1 s^−1	89 ± 3 µM	34 ± 2 s⁻¹	0.038 x 10^7 M^−1 s^−1	1.1	52 ± 3 µM	34 ± 1 s⁻¹	0.065 x 10^7 M^−1 s^−1	0.62	increased PTP1B activity by R24M mutation (R24M PTP1B; R24M relative to WT): 1.6 fold
AApYWAYDD	–	–	–	–	–	–	–	–	–	kcat/KM x10^6 (PTP1B): 15 x10^6 M^−1 s^−1
ARKRIpYAA	0.025 x 10^7 M^−1 s^−1	31 ± 4 µM	37 ± 2 s⁻¹	0.12 x 10^7 M^−1 s^−1	0.21	–	–	–	–	increased PTP1B activity by R47E mutation (R47E PTP1B; R47E relative to WT): 5 fold
Ac-AApYDLDEY-NH2	–	–	–	–	–	–	–	–	–	kcat/KM (PTP-PEST): 1.3e+08 M⁻¹ s⁻¹; kcat/KM x10^6 (PTP1B): 18 x10^6 M^−1 s^−1
Ac-ASSDEpYAA-NH2	1.7 x 10^7 M^−1 s^−1	32 ± 1 µM	31 ± 1 s⁻¹	0.097 x 10^7 M^−1 s^−1	18	3.8 ± 0.2 µM	32 ± 1 s⁻¹	0.84 x 10^7 M^−1 s^−1	2.0	kcat/KM (PTP-PEST): 7.2e+06 M⁻¹ s⁻¹; kcat/KM x10^6 (PTP1B): 17 x10^6 M^−1 s^−1
Ac-AWGPLpYDEVQM-NH2	1.7 x 10^7 M^−1 s^−1	5.6 ± 0.4 µM	34 ± 2 s⁻¹	0.61 x 10^7 M^−1 s^−1	2.8	5 ± 0.5 µM	36 ± 1 s⁻¹	0.72 x 10^7 M^−1 s^−1	2.3	–
DPRGIpYDQVAG	0.38 x 10^7 M^−1 s^−1	23 ± 1 µM	35 ± 1 s⁻¹	0.15 x 10^7 M^−1 s^−1	2.5	71 ± 1 µM	36 ± 1 s⁻¹	0.051 x 10^7 M^−1 s^−1	7.6	–
EEDNAWpYAA	2.1 x 10^7 M^−1 s^−1	9.5 ± 0.4 µM	32 ± 1 s⁻¹	0.33 x 10^7 M^−1 s^−1	6.4	1.9 ± 0.1 µM	35 ± 1 s⁻¹	1.8 x 10^7 M^−1 s^−1	1.2	kcat/KM x10^6 (PTP1B): 21 x10^6 M^−1 s^−1
EIFDFpYAA	–	–	–	–	–	–	–	–	–	Km (SHP-1): 27 ± 4 µM; kcat (SHP-1): 32 ± 2 s⁻¹; kcat/KM x10^6 (SHP-1): 1.2 x10^6 M^−1 s^−1; Km (SHP-2): 54 ± 6 µM; kcat (SHP-2): 26 ± 1 s⁻¹; kcat/KM x10^6 (SHP-2): 0.48 x10^6 M^−1 s^−1
FDIDIpYAA	–	–	–	–	–	–	–	–	–	Km (SHP-1): 13 ± 1 µM; kcat (SHP-1): 33 ± 1 s⁻¹; kcat/KM x10^6 (SHP-1): 2.5 x10^6 M^−1 s^−1; Km (SHP-2): 39 ± 5 µM; kcat (SHP-2): 30 ± 2 s⁻¹; kcat/KM x10^6 (SHP-2): 0.77 x10^6 M^−1 s^−1
FYDIDpYAA	–	–	–	–	–	–	–	–	–	Km (SHP-1): 28 ± 2 µM; kcat (SHP-1): 66 ± 2 s⁻¹; kcat/KM x10^6 (SHP-1): 2.4 x10^6 M^−1 s^−1; Km (SHP-2): 66 ± 13 µM; kcat (SHP-2): 50 ± 4 s⁻¹; kcat/KM x10^6 (SHP-2): 0.75 x10^6 M^−1 s^−1
WAGDDpYAA	–	–	–	–	–	–	–	–	–	Km (SHP-1): 45 ± 5 µM; kcat (SHP-1): 57 ± 2 s⁻¹; kcat/KM x10^6 (SHP-1): 1.3 x10^6 M^−1 s^−1; Km (SHP-2): 68 ± 15 µM; kcat (SHP-2): 36 ± 3 s⁻¹; kcat/KM x10^6 (SHP-2): 0.53 x10^6 M^−1 s^−1
B1	–	–	–	–	–	–	–	–	–	KM, steady-state dephosphorylation of the pY peptide [1]: 31 µM; KM, steady-state dephosphorylation of the pY peptide [2]: 166 µM
B2	–	–	–	–	–	–	–	–	–	KM, steady-state dephosphorylation of the pY peptide [1]: 34 µM; KM, steady-state dephosphorylation of the pY peptide [2]: 6.5 µM
B3	–	–	–	–	–	–	–	–	–	KM, steady-state dephosphorylation of the pY peptide [2]: 89 µM; KM, steady-state dephosphorylation of the pY peptide [3]: 52 µM
